pIC50: −log10 of the molar value. ≈ marks a conversion by molar mass, not a printed value. Calls of active or inactive are those of the source. The rule behind the calls is not given here.
Experiments:
Bacillus subtilis = experiment: Antibacterial activity against Bacillus subtilis at 1 mg/mL; format: functional, organism-based
Aspergillus niger = experiment: Antifungal activity against Aspergillus niger at 1 mg/mL; format: functional, organism-based
Staphylococcus aureus [1] = experiment: Antibacterial activity against Staphylococcus aureus at 1 mg/mL; format: functional, organism-based
Candida albicans = experiment: Antifungal activity against Candida albicans at 1 mg/mL; format: functional, organism-based
Rhodotorula glutinis = experiment: Antifungal activity against Rhodotorula glutinis at 1 mg/mL; format: functional, organism-based
Staphylococcus aureus [2] = experiment: Antibacterial activity against methicillin/multi-drug-resistant Staphylococcus aureus assessed as growth inhibition; format: functional
HepG2 = experiment: Cytotoxicity against human HepG2 cells after 48 hrs by MTT assay; format: functional, cell-based; conditions: HepG2, 48 h
Summary of the method: (§1)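 MTT assay. Cells grown in RPMI1640 or DMEM with 10% fetal bovine serum at 37 °C, 5% CO2. Adherent cells allowed to attach 12 h before dosing; suspended cells seeded at dosing, initial density 1 × 10^5 cells/mL. Tested at 1, 10, 50 and 100 μM for 48 h in triplicate, 5-fluorouracil as positive control. Cells solubilized with DMSO, OD read at 595 nm. IC50 taken from mean-OD versus concentration curves.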

HeLa = experiment: Cytotoxicity against human HeLa cells after 48 hrs by MTT assay; format: functional, cell-based; summary of the method: as §1

Row | Structure (SMILES) | Activity (Bacillus subtilis) | Activity (Aspergillus niger) | Activity (Staphylococcus aureus [1]) | Activity (Candida albicans) | Activity (Rhodotorula glutinis) | MIC50 (Staphylococcus aureus [2]) | pIC50 (HepG2) | pIC50 (HeLa)
1 | CC1=CC[C@H]2[C@H]3[C@](C)(CC4=CC(=O)C=C[C@@]42O)[C@@H](C)CC[C@]13C | inactive | inactive | inactive | inactive | inactive | – | – | –
2 | CC1=CCC[C@H]2[C@]3(C)CC4=CC(=O)C=C[C@@]4(O)[C@]3(C)CC[C@]12C | inactive | inactive | inactive | inactive | inactive | – | – | –
3 | C=C1[C@H]2C[C@]3(C)C(C)=CCC[C@H]3[C@]1(C)CC1=C2C(=O)C=C(OCC)C1=O | – | – | – | – | – | 0.2 µg/mL (≈ 0.567 µM) | – | –
4 | O=c1[nH]cc(F)c(=O)[nH]1 [FLUOROURACIL] | – | – | – | – | – | – | 5.12 | 5.64
5 | C=C1CC[C@@H]2C3=C(C[C@]4(C)[C@@H](C)CC[C@@]1(C)[C@@H]24)C(=O)C(OCC)=CC3=O | inactive | inactive | inactive | inactive | inactive | – | 5.03 | 5.15
